Laboratory results as given in publication PMC9302452 (ACS Bio & Med Chem Au, 2022).

Tests used:
[1] = biological target: T1, ERRα (Homo sapiens, UniProt P11474); assay: Transient transfection mammalian two-hybrid reporter gene assay; conditions: 5.0 μM, 24 h incubation, heterologous cell-based reporter assay
T1 sequence (P11474 193-421 limits assumed): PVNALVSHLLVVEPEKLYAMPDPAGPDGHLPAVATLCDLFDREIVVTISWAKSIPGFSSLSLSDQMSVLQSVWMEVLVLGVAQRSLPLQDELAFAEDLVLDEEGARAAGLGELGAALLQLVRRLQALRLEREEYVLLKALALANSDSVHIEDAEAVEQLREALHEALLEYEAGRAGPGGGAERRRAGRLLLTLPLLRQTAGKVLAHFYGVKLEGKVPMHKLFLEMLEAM
T1 sequence (Q9UBK2 1-798 partner): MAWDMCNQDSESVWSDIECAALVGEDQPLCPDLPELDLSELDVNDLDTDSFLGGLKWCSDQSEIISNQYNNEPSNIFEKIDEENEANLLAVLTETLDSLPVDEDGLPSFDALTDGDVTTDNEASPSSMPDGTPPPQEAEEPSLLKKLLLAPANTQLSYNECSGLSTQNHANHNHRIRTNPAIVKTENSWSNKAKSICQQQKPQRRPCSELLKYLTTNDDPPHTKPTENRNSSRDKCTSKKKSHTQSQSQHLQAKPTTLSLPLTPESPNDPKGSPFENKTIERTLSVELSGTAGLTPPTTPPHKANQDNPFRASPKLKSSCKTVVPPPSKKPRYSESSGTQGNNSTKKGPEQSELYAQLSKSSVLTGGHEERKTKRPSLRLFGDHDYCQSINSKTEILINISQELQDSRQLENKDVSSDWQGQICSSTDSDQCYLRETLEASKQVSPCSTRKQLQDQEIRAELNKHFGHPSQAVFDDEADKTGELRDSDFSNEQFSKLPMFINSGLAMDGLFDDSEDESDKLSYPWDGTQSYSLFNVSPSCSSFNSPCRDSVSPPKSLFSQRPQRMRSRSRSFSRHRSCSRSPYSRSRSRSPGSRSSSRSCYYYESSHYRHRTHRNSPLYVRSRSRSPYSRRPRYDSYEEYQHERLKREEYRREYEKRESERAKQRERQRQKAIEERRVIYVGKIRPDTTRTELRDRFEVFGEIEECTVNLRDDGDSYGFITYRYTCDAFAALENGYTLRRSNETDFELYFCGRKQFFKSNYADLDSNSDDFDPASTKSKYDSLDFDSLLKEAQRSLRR
How it was run: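 HEK293T cells were seeded at 10,000/well in DMEM with 10% FBS. After 18–24 h they were lipofected with GAL4-DBD-ERRα-LBD (0.5 ng), pcDNA-PGC-1α (0.5 ng), pFR reporter (25 ng) and pRL-TK Renilla control (3.0 ng). Test compound was added at 5.0 μM 6 h post-transfection for a further 24 h, and firefly/Renilla luciferase was read by dual-luciferase assay.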

[2] = biological target: T2, ERRα (Homo sapiens, UniProt P11474); assay: AAB-Luc cells stably expressing ERRα luciferase reporter; type: cell-based
T2 sequence (P11474 1-423): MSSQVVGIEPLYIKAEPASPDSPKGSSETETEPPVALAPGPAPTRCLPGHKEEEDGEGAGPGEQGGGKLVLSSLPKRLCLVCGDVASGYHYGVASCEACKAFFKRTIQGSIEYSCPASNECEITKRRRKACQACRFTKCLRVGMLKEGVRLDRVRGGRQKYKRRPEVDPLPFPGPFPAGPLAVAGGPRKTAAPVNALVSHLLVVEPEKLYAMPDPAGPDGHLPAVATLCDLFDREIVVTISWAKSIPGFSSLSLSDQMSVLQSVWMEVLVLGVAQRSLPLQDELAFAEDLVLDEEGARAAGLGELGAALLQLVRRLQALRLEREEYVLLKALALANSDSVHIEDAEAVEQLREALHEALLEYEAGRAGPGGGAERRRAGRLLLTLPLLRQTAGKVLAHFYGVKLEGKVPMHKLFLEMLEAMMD
How it was run: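 HEK293T cells were stably transduced at MOI 7 with a lentiviral AAB-GFP-Luc reporter. AAB is the ERRα response element, and the vector carries GFP and luciferase markers. The ERRα luciferase reporter read-out was multiplexed with a cell-viability assay. Test compounds were screened in three independent experiments.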

[3] = biological target: T3, ERRα-LBD (Homo sapiens, UniProt P11474); assay: AlphaScreen assay, interaction of ERRα-LBD with PGC1α peptide; type: binding
T3 sequence (P11474 193-421 limits assumed): T1 sequence (P11474 193-421 limits assumed)
How it was run: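 AlphaScreen used a hexahistidine detection kit with 200 nM His-tagged ERRα-LBD and 50 nM biotinylated PGC1α cofactor peptide, plus donor and acceptor beads. Buffer was 50 mM MOPS, 50 mM NaF, 0.05 mM CHAPS and 0.1 mg/mL BSA at pH 7.4. Test compound was added as a serial dilution series, and EC50 was derived from enhancement of the LBD–peptide interaction.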

[4] = biological target: T2, ERRα; assay: Cellular thermal shift assay; type: cell-based; conditions: HepG2 cells, concentration as low as 1.0 μM
How it was run: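 HepG2 cells grown to ~90% confluence were exposed to DMSO or test compound (1.0 or 5.0 μM in fresh medium) for 4 h at 37 °C, 5% CO2. Cells were harvested, washed, resuspended in PBS, split into seven aliquots and heated at 48–60 °C for 3 min. They were then held 10 min at room temperature and freeze-thawed thrice in liquid nitrogen. Lysates were spun 30 min at 4 °C and soluble ERRα was assessed by SDS-PAGE/western blot.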

[5] = system: ERRα; assay: Real-time PCR, transcriptional level of ERRα; type: cell-based; conditions: 5.0 μM, 24 h incubation
How it was run: (§1)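 mRNA was quantified by real-time PCR with SYBR Premix Ex Taq under optimised conditions. Gene expression was normalised to Gapdh as the reference gene.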

[6] = system: ERRβ; assay: Real-time PCR, transcriptional level of ERRβ; type: cell-based; conditions: 5.0 μM, 24 h incubation
How it was run: as §1

[7] = system: ERRγ; assay: Real-time PCR, transcriptional level of ERRγ; type: cell-based; conditions: 5.0 μM, 24 h incubation
How it was run: as §1

[8] = system: ERα; assay: Expression of other nuclear hormone receptors: ERα; type: cell-based; conditions: Figure S3
[9] = system: ERβ; assay: Expression of other nuclear hormone receptors: ERβ; type: cell-based; conditions: Figure S3
[10] = system: ERγ; assay: Expression of other nuclear hormone receptors: ERγ; type: cell-based; conditions: Figure S3
[11] = system: PPARγ; assay: Expression of other nuclear hormone receptors: PPARγ; type: cell-based; conditions: Figure S3
[12] = system: ERRα-targeted genes MCAD, PDK4, ATP5β; assay: Quantitative real-time PCR of ERRα-targeted genes; type: cell-based
How it was run: as §1

[13] = system: glucose/insulin-induced HepG2-IR cells; assay: Oil red O lipid accumulation, glucose/insulin-induced HepG2-IR cells; type: cell-based; conditions: high glucose/high insulin HepG2-IR, 10.0 μM, 48 h
How it was run: (§2)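 HepG2 steatosis models were induced two ways. Line 3 used DMEM with 10% FBS and 1% BSA plus palmitic (0.33 mM) and oleic (0.66 mM) acid, final 1.0 mM, for 24 h. Line 4 used high glucose and insulin. Cells received DMSO or 10.0 μM test compound for 48 h; Erra overexpression and shRNA knockdown served as controls. Cells were formaldehyde-fixed, stained with 0.5% oil red O in isopropanol for 30 min with hematoxylin counterstain, and lipid was quantified.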

[14] = system: FFA-induced HepG2-IR cells; assay: Oil red O lipid accumulation, FFA-induced HepG2-IR cells; type: cell-based; conditions: palmitic acid (FFA) HepG2-IR, 10.0 μM, 48 h
How it was run: as §2

[15] = system: HepG2-IR cells; assay: Glucose uptake assay in HepG2-IR cells; type: cell-based
How it was run: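 HepG2-IR cells were starved 2 h in serum-free medium, then washed in glucose-free KRPH buffer (HEPES, pH 7.4, 0.2% fatty-acid-free BSA). They were incubated 30 min in KRPH with 5.0 μM test compound, 5 mM D-glucose and 2-deoxy-D-[3H]glucose. After ice-cold PBS washes, cells were lysed in 0.5 M NaOH/0.1% SDS and neutralised with HCl. Uptake was read by liquid scintillation counting.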

[16] = system: HepG2-IR cells; assay: Fatty acid oxidation assay in HepG2-IR cells; type: cell-based
How it was run: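 Insulin-resistant HepG2 (HepG2-IR) cells were treated with test compound or vehicle for 24 h. They were then incubated 1.5 h at 37 °C with 0.2 mM L-carnitine and 200 μM [14C(U)]palmitate (0.1 μCi/mL), compound still present. Released CO2 was trapped on methylbenzylamine/methanol-soaked paper after acidifying with 6 M HCl. Acid-soluble products in the supernatant were also counted by scintillation. Values were normalised to protein (BCA) from parallel wells.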

[17] = system: ERRα target genes in HepG2-IR cells; assay: Expression of ERRα and target genes in HepG2-IR cells; type: cell-based
[18] = Pharmacokinetics in SD rats; type: in vivo, rat
How it was run: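 Male Sprague–Dawley rats were dosed with test compound i.v. at 2.0 mg/kg or by oral gavage at 10 mg/kg. The formulation was 5% DMSO/95% hydroxypropyl-β-cyclodextrin (20% w/v) at 1 mg/mL. Orbital-sinus blood was drawn into heparin at 5, 15 and 30 min and at 1, 2, 4, 6, 8 and 24 h. Plasma was stored at −80 °C and quantified by LC/MS, and PK parameters were calculated.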

[19] = Tissue distribution after oral administration; type: in vivo; conditions: male, SD, rat, 30 mg/kg
How it was run: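 Male SD animals received a single oral gavage of test compound at 30 mg/kg in 0.5% CMC-Na. Blood and tissues were collected at 0.25, 0.5, 2 and 4 h, with 3 animals per time point. Heparinised blood was centrifuged and plasma stored at −80 °C. Plasma and tissue concentrations were measured by LC/MS and expressed as tissue-to-plasma ratios.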

[20] = system: HFD-induced obese mice; assay: HFD-induced obese C57 mice, daily oral treatment for 4 weeks; type: in vivo, mouse
How it was run: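 C57 mice were made obese on HFD for 8 weeks; low-fat-diet mice served as controls. They were then gavaged daily for 4 weeks with test compound (10 or 30 mg/kg) or PBS vehicle diluted in 0.5% CMC-Na. Body weight and fasting glucose were tracked during dosing. Mice were fasted overnight and killed, and livers were taken for kit-based CS activity, mtDNA and SYBR qPCR (Gapdh reference); n = 5.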

[21] = system: Errα-LKO mice; assay: Errα-LKO mice on HFD treated with compound; type: in vivo, mouse; conditions: 30 mg/kg body weight
How it was run: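 Liver-specific Errα knockout mice came from crossing Errα-floxed with albumin-Cre mice. They were fed HFD for 8 weeks, then gavaged daily for 4 weeks with test compound (30 mg/kg) or PBS vehicle diluted in 0.5% CMC-Na. For IGTT, overnight-fasted mice received 1.0 g/kg glucose i.p. For ITT, 6 h-fasted mice received 0.5 U/kg human insulin i.p. Tail-vein glucose was read by glucometer. Liver glucose uptake was also measured; n = 5.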

[22] = male, Sprague-Dawley, rat, plasma, po, 10 mg/kg
[23] = abdominal adipose tissue/plasma
[24] = 10 and 30 mg/kg/day oral, 4 weeks

COc1ccc2c(=O)n(C)c(-c3ccccc3)nc2c1 [Compound 7, 7-methoxy-3-methyl-2-phenyl quinazolin-4(3H)-one]
ERRα-driven luciferase activity [1]: effectively improved the ERRα-driven luciferase activity
EC50 [2]: 2700 nM
EC50 [3]: 86 nM
Thermal degradation of ERRα [4]: obviously inhibited thermal degradation of ERRα
Elevation of transcriptional level of ERRα [5]: approximately 2.5 fold
Effect on transcriptional level of ERRβ [6]: did not display an obvious effect
Effect on transcriptional level of ERRγ [7]: did not display an obvious effect
Expression of ERα [8]: not obviously affected
Expression of ERβ [9]: not obviously affected
Expression of ERγ [10]: not obviously affected
Expression of PPARγ [11]: not obviously affected
mRNA levels of ERRα downstream genes (MCAD, PDK4, ATP5β) [12]: dose-dependently elevated mRNA levels
Lipid accumulation (oil red O) [13]: significantly alleviated lipid accumulation
Lipid accumulation (oil red O) [14]: significantly alleviated lipid accumulation
Glucose uptake [15]: significantly enhanced
Fatty acid oxidation [16]: significantly enhanced
Expression of ERRα target genes including Errα [17]: increased by the molecule in a dose-dependent manner
Maximum plasma concentration ([18]; SD rat, PO 10 mg/kg): 2.0 ± 0.45 µM
F (oral bioavailability) ([18]; SD rat, PO 10 mg/kg vs IV 2 mg/kg, printed on the IV line of Table S1): 9.0%
Cmax [18, 22]: 531 ± 120 ng/mL
Tmax [18, 22]: 15 min
AUC(0-inf) ([18]; male, Sprague-Dawley, rat, plasma, po, 10 mg/kg, AUC(0-∞), SD rat, PO 10 mg/kg): 383 ± 110 ng·h/mL
Kp at 0.25 h [19, 23]: 7.4
Kp at 0.5 h [19, 23]: 30.1
Kp at 2 h [19, 23]: 22.8
Kp at 4 h [19, 23]: 235
Kp at 0.25 h ([19]; liver/plasma): 58.9
Kp at 0.5 h ([19]; liver/plasma): 39.8
Kp at 2 h ([19]; liver/plasma): 28.6
Kp at 4 h ([19]; liver/plasma): 47.4
Body weight [20, 24]: did not obviously affect body weight
Glucose tolerance (IGTT) [20, 24]: improved glucose tolerance
Insulin resistance (ITT) [20, 24]: improved glucose tolerance and insulin resistance
Fasting glucose levels ([20]; 10 and 30 mg/kg/day oral, 4 weeks, vs vehicle): decreased fasting glucose levels
Plasma FFA ([20]; HFD-elevated level): attenuated
Plasma TC ([20]; HFD-elevated level): attenuated
Plasma TG ([20]; HFD-elevated level): attenuated
Plasma insulin ([20]; HFD-elevated level): attenuated
Transcription of Errα and target genes (Pdk4, Atp5β, Pgc1α) in mouse liver ([20]; both 10 and 30 mg/kg): significantly elevated transcription
Expression of FFA oxidation genes Mcad and Cpt1a in liver ([20]; compound-treated group): obviously enhanced
Food intake ([20]; compound-treated vs PBS-fed mice): similar
Serum ALT level ([20]; daily oral): dampened
Serum AST level ([20]; daily oral): dampened
Hepatic steatosis (Oil red O and HE staining) ([20]; daily oral, both 10 and 30 mg/kg): potently mitigated hepatic steatosis
CS activity ([20]; liver): higher CS activity
Copy number of mitochondrial DNA ([20]; liver): elevated
Fatty acid oxidation ([20]; liver tissue): higher
Protein levels of AOX1, Cytochrome C, SDH, CPT1A ([20]; liver, western blot): elevated
Oxygen consumption ([20]; metabolic cage): elevated oxygen consumption
Protein levels of ERRα, PDK4, MCAD, ATP5β in liver ([20]; western blot): significantly increased protein levels
Akt signaling pathways in the liver (p-Akt/total Akt) ([20]; western blot of liver tissue): significantly sensitized Akt signaling pathways
Effects on systemic and liver insulin resistance in Errα-LKO mice [21]: almost completely abolished
